# According to the EternaBench riboswitch data:
# Tested on: MS2 coat protein
# Test: apparent Kd, MS2 coat protein; higher = weaker binding; RNA-MaP array; FMN 200 µM where present
# Outline: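 Two titrations, one without ligand and one with constant ligand, were run with SNAP-549-labelled MS2 coat protein from 0.7 or 1.5 nM, doubling to 3 µM. The targets were designs transcribed by stalled E. coli RNA polymerase on Illumina sequencing-chip clusters, in 100 mM Tris-HCl pH 7.5, 80 mM KCl, 4 mM MgCl2, BSA, DTT, yeast tRNA and Tween-20. The apparent Kd is the median of filtered per-cluster binding-curve fits, with green signal normalised to red-channel RNA signal and control-cluster median Fmax.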
# [1] = designed as: ON switch for flavin mononucleotide, no ligand
# [2] = ligand present: flavin mononucleotide, designed as: ON switch for flavin mononucleotide
# [3] = designed as: OFF switch for flavin mononucleotide, no ligand
# [4] = ligand present: flavin mononucleotide, designed as: OFF switch for flavin mononucleotide
Sequence,apparent Kd [1] [µM],apparent Kd [2] [µM],apparent Kd [3] [µM],apparent Kd [4] [µM]
AAAGUGCCGACGAAGGAUAUAGCGGGUGAGACAUGAGGAUCACCCAUGUAUGCAGAACUCAUCCUCUAGAAGGUUGAGACGGCUA,0.113,0.177,,
ACGUCGAGCCAGAAGGCAACAUGAGGAUCACCCAUGUAGUCCGGCUCGUGUUGAGGAUAUGGCACCCGCGCGGAAGGCGCAGGU,,,0.00512,0.00662
AGCCUAGCAGGAUAUGCUCAAGAUUACAUGAGGAUCACCCAUGUGACUGGUUGUUGUCUUGCAGAAGGGCUAGGGA,,,0.0206,0.0468
CGAUAUAUGAAGGGCAAAGGCCCACAUGAGGAUCACCCAUGUAGAAGGCGAUCCGCAACGCGGAUCGAGGAUAUAUAGUAUACA,,,0.00845,0.0081
AGGUACUAGGGAGGAUAUGGGAAGAUACAUGAGGAUCACCCAUGUUUAAGAAUGCCGAGAGGCAACUAGAAGGCCCUAGUACCU,0.454,0.0198,,
GUGUAGUCAGGAUAUACAUGAGGAUCACCCAUGUGAAUAAGAUAGAAUAAGAUAAAGUGUAGAAGGGAUAGUGU,,,0.0296,0.0257
GGAGACCUCGCAGGAUAUGCUGGACUUUGUCCAGCAGAAGGGUGAAAACAUGAGGAUCACCCAUGUAUGGUCUCCAAAUUUAAU,1.06,0.0543,,
AAUCUGUGAGGAUAUGGUGAGUAGUGCCUGAGCGCUGCUCACCAGAAGGCACAUGAGGAUCACCCAUGUAUGAA,,,0.0312,0.0996
UGUCGGAGCAGAGGAUAUUACAUGAGGAUCACCCAUGUAUGAACCAAUGGCUGGAAACAGCAAUGUAAGAAGGCUGCUCCGACA,,,0.00969,0.0645
AAUUUACAGGGAGGAUAUACAUGAGGAUCACCCAUGUAAUCAUAUGAUAUUUUUUUUGUAUGAGUGUAGAAGGCCCAACUACCA,,,0.0107,0.011
AAGUAACAUGAGGAUCACCCAUGUUAGGAUAUCUCGGCCACAGGAUCGCUGUGAAGCCAGAGAAGGAGCGGGUG,,,0.175,0.186
GUUGCUAUCGGAGGAUAUUCAUACCGGAAACGGACAUGAGGAUCACCCAUGUCGCGAAAGCGUUGGGAGAAGGCCGAUAGCAAC,0.248,0.0214,,
ACCGCUCGAGGAUAUACAUGAGGAUCACCCAUGUAACCCAGAAGCAAGGCCUCAGGAUGUAGAAGGCGACGCAA,,,0.014,0.0142
UUACUCAUGUAAGGAUAUGCAGCCGUUUCGGCUGCAGAAGGUACUAUACUACAUGAGGAUCACCCAUGUCUAUAAAAUAAAGAC,0.123,0.0444,,
GUAUUUUAAGUAAGGAUAUGCCUCUGGAAACGGAGGUAGAAGGUACAUGAGGAUCACCCAUGUUUCUCUUUUGG,,,0.0163,0.0206
UAUAUAAUAAGAGCUGGACUUCAAACAUGAGGAUCACCCAUGUAGGAUAUCAGCACGAUAAGUGCUGAGAAGGACAACCAGCUC,,,0.0165,0.0168
AUCUUGUAAGGAUAUCUGACAAGUGACGAAAGUCACAGUUCAGAGAAGGUACAUGAGGAUCACCCAUGUAGAAC,,,0.0176,0.0203
GCACUGCGAGGAUAUACAUGAGGAUCACCCAUGUGUCGGCAGCGAUGCCAGUACAAAUGUAGAAGGCGCGUAAA,,,0.026,0.114
AAGGAGUCAGGAUAUGCUGCUCGUCACUUGCGUGAUGAGUAGCAGAAGGGACAUGAGGAUCACCCAUGUAAAAA,,,0.0569,0.0558
AAUAACAGAGGAUAUACUGUUUUAUGUGUUUAUUAUUUUAAACAUGAGGAUCACCCAUGUAGAAGGCUGAAUAA,,,0.0427,0.0428
UUGAGGUCAGGAUAUGCAUGGCGGGACUUGCGUCGUGGCGUGCAGAAGGGACAUGAGGAUCACCCAUGUGGAGU,,,0.145,0.236
GCUAAUAUUUUGUUAAAUGUAUUUUGAGAAGGCAUACACAUGAGGAUCACCCAUGUAAUUUGUAAUGAGGAUAUCAUGAUGUGC,0.115,0.0315,,
GUAUAUAGUGUGAGGAUAUGCUGGUCCUUGGAUCAGCAGAAGGCACAUGAGGAUCACCCAUGUAGUUUAUUAUU,,,0.025,0.0803
